Measurements as given in article PMC7825275 (Cancer chemotherapy and pharmacology, 2019).

How the values were obtained:
patients [1] = conditions: with topotecan 0.6 mg on days 1-5; profound myelosuppression; cited from earlier work
[2] = Veliparib plasma pharmacokinetics; format: in vivo, human
[3] = system: advanced solid malignancies; assay: Tumor response by RECIST 1.0, veliparib with carboplatin and paclitaxel; format: in vivo, human
Procedure, shortened: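 Tumor response followed RECIST 1.0 on CT or MRI. Scans were done every 2 cycles; for the first 46 subjects, the first scan was after cycle 3 and then every 2 cycles. Oral veliparib was given twice daily on days 1–7, with IV carboplatin/paclitaxel, in 21-day cycles, up to 6 cycles recommended.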

[4] = Reported veliparib half-life; format: in vivo, human; conditions: for a 6.1 h half-life
[5] = system: previously untreated non-small cell lung cancer; conditions: with carboplatin (AUC=6) plus paclitaxel (200 mg/m^2), Japanese patients; cited from earlier work
patients [6] = conditions: out of 35 patients enrolled, with oral daily cyclophosphamide; cited from earlier work
[7] = patients, oral veliparib 10-120 mg BID
[8] = Adenoid cystic of lung, 1 evaluable, with carboplatin and paclitaxel
[9] = Adrenalcortical carcinoma, 1 evaluable, with carboplatin and paclitaxel
[10] = All Patients, 67 evaluable, with carboplatin and paclitaxel
[11] = Ampulla of Vater, 1 evaluable, with carboplatin and paclitaxel
[12] = Bladder, 6 evaluable, with carboplatin and paclitaxel
[13] = Breast, 13 evaluable, with carboplatin and paclitaxel
[14] = Carcinoma of unknown origin, 3 evaluable, with carboplatin and paclitaxel
[15] = Cervix, 1 evaluable, with carboplatin and paclitaxel
[16] = Cholangiocarcinoma, 2 evaluable, with carboplatin and paclitaxel
[17] = Esophageal, 2 evaluable, with carboplatin and paclitaxel
[18] = Head & Neck, 8 evaluable, with carboplatin and paclitaxel
[19] = Level 1: veliparib 10 mg BID, carboplatin AUC 6, paclitaxel 150 mg/m^2, 5 evaluable
[20] = Level 4: veliparib 40 mg BID, carboplatin AUC 6, paclitaxel 175 mg/m^2, 3 evaluable
[21] = Level 5: veliparib 40 mg BID, carboplatin AUC 6, paclitaxel 200 mg/m^2, 12 evaluable
[22] = Level 7B: veliparib 100 mg BID, carboplatin AUC 6, paclitaxel 200 mg/m^2, 14 evaluable
[23] = Level 8: veliparib 120 mg BID, carboplatin AUC 6, paclitaxel 200 mg/m^2, 8 evaluable
[24] = Lung, 16 evaluable, with carboplatin and paclitaxel
[25] = Melanoma, 9 evaluable, with carboplatin and paclitaxel
[26] = Myxoid chondrosarcoma, 1 evaluable, with carboplatin and paclitaxel
[27] = Prostate, 1 evaluable, with carboplatin and paclitaxel
[28] = Stomach, 1 evaluable, with carboplatin and paclitaxel
[29] = Uterine, 1 evaluable, with carboplatin and paclitaxel

SMILES: C[C@]1(c2nc3c(C(N)=O)cccc3[nH]2)CCCN1 [veliparib]
- MTD, veliparib dose (patients [1]): 10 mg bid
- AUC on day 3 in the presence of carboplatin and paclitaxel (AUC0-12) vs day 1 veliparib alone (AUC0-inf) ([2]; P=0.049 by exact Wilcoxon): barely significantly lower than expected
- Cmax in the absence vs presence of carboplatin and paclitaxel ([2]; day 1 vs day 3): similar
- expected accumulation ratio by day 3 based on observed half-life ([2]; for a 5.1 h half-life, not observed for Cmax nor AUC): 1.20
- half-life ([2]; human, plasma, po): 5.1 h
- apparent clearance [2, 7]: 27.5 L/h
- exposure versus dose [2, 7]: increase linearly with dose
- CR [3, 8]: 0
- ORR [3, 8]: 0/1 (0%)
- PD [3, 8]: 0
- PR [3, 8]: 0
- CR [3, 9]: 0
- ORR [3, 9]: 0/1 (0%)
- PD [3, 9]: 1
- PR [3, 9]: 0
- CR [3, 10]: 5
- ORR [3, 10]: 27/67 (40%)
- PD [3, 10]: 8
- CR [3, 11]: 0
- ORR [3, 11]: 0/1 (0%)
- PD [3, 11]: 0
- PR [3, 11]: 0
- CR [3, 12]: 1
- ORR [3, 12]: 3/6 (50%)
- PD [3, 12]: 1
- PR [3, 12]: 2
- CR [3, 13]: 3
- ORR [3, 13]: 9/13 (69%)
- PD [3, 13]: 2
- PR [3, 13]: 6
- CR [3, 14]: 0
- ORR [3, 14]: 1/3 (33%)
- PD [3, 14]: 0
- PR [3, 14]: 1
- CR [3, 15]: 0
- ORR [3, 15]: 0/1 (0%)
- PD [3, 15]: 1
- PR [3, 15]: 0
- CR [3, 16]: 0
- ORR [3, 16]: 0/2 (0%)
- PD [3, 16]: 0
- PR [3, 16]: 0
- CR [3, 17]: 0
- ORR [3, 17]: 0/2 (0%)
- PD [3, 17]: 0
- PR [3, 17]: 0
- CR [3, 18]: 0
- ORR [3, 18]: 3/8 (38%)
- PD [3, 18]: 0
- PR [3, 18]: 3
- CR [3, 19]: 0
- ORR [3, 19]: 2/5 (40%)
- PD [3, 19]: 1
- PR [3, 19]: 2
- CR [3, 20]: 0
- ORR [3, 20]: 1/3 (33%)
- PD [3, 20]: 0
- PR [3, 20]: 1
- CR [3, 21]: 2
- ORR [3, 21]: 6/12 (50%)
- PD [3, 21]: 1
- PR [3, 21]: 4
- CR [3, 22]: 0
- ORR [3, 22]: 3/14 (21%)
- PD [3, 22]: 3
- PR [3, 22]: 3
- CR [3, 23]: 0
- ORR [3, 23]: 4/8 (50%)
- PD [3, 23]: 1
- PR [3, 23]: 4
- CR [3, 24]: 1
- ORR [3, 24]: 7/16 (44%)
- PD [3, 24]: 2
- PR [3, 24]: 6
- CR [3, 25]: 0
- ORR [3, 25]: 1/9 (11%)
- PD [3, 25]: 1
- PR [3, 25]: 1
- CR [3, 26]: 0
- ORR [3, 26]: 0/1 (0%)
- PD [3, 26]: 0
- PR [3, 26]: 0
- CR [3, 27]: 0
- ORR [3, 27]: 1/1 (100%)
- PD [3, 27]: 0
- PR [3, 27]: 1
- CR [3, 28]: 0
- ORR [3, 28]: 1/1 (100%)
- PD [3, 28]: 0
- PR [3, 28]: 1
- CR [3, 29]: 0
- ORR [3, 29]: 1/1 (100%)
- PD [3, 29]: 0
- PR [3, 29]: 1
- expected accumulation ratio by day 3 based on reported half-life [4]: 1.34
- MTD, veliparib dose [5]: 120 mg
- partial responses (patients [6]): seven
